# Assay results published in PubChem BioAssay.
# The source made the active and inactive calls.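 The calls were made as follows, unless noted: active = viability loss from added drug above about 55%, and viability with drug at most 40%, in both replicates (limit read from the data, passing the limit was not always enough); inconclusive = both conditions met in only one replicate; inactive = neither replicate meets both conditions.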
# Experiments:
# [1] = reducers of endogenous Her2 protein level, primary screen, SKBR3 breast tumor cells, AlphaScreen, ATP viability (AID 461;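 active = Her2 level under about 52% in both replicate screens, with viability over 70% of control, limit read from the data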;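 as to Her2 level: lower value means less Her2 protein in the cells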;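 as to viability: percent of carrier control wells set as 100% viability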); conditions: 18-24 h, measured here: SKBR3 viability, ATP luminescence, at 10 µM
# [2] = biological target: Receptor tyrosine-protein kinase erbB-2 (Homo sapiens) (UniProt P04626); assay: as above; conditions: 18-24 h, at 10 µM, stronger effect = lower value
# [3] = SK-BR-3 cell growth inhibitors, pilot screen, 24 h, human (AID 572;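 active = viability at or below 10% of carrier control in both of two separate runs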;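 also: compound exposure lasted between 18 and 24 h rather than exactly 24 h; 100% = carrier-treated control wells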); conditions: SK-BR-3 viability, CellTiter-Glo luminescence, at 10 µM, stronger effect = lower value
# [4] = growth inhibitors of H69AR lung tumor, primary screen, human, duplicate replicates (AID 580;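 active = viability at or under a set limit in both replicates, limit being median viability minus 3 SD, cut at about 48% in these data, passing the limit was not always enough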;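 also: 100% = mean luminescence of untreated wells and 0% = no signal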); conditions: H69AR lung tumor cells viability, ATP luminescence, 72 h; at 10 µM; stronger effect = lower value
# [5] = reversal of MRP1-mediated doxorubicin resistance, pilot screen, H69AR cells, doxorubicin co-treatment (AID 601); conditions: CellTiter-Glo, 72 h, at 10 µM; for differential viability (reversal): stronger effect = higher value
# [6] = 384-well plate pilot, post-Golgi transport modulator project, inhibition of yeast transport mutant growth (AID 636; in the data active = inhibition above about 31%); conditions: absorbance 615 nm, about 18 h, stronger effect = higher value
# [7] = growth suppression of yeast trafficking mutant, preliminary HTS, modulators of trafficking downstream of Golgi apparatus project, 1536-format plate, OD 615 nm (AID 637; in the data active = inhibition above about 30%); conditions: yeast transport mutant growth, absorbance 615 nm, 18 h; stronger effect = higher value
# [8] = HUVEC growth inhibition – cell-based, human, primary screen (AID 575;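 active = viability at or below 30% in both replicate assays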;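 also: 100% = median of untreated cell wells with 0.1% DMSO on each plate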); conditions: HUVEC proliferation, CellTiter-Glo luminescence, 72 h; at 10 µM; stronger effect = lower value
# Procedure, shortened: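 Assay system: Primary human umbilical vein endothelial cells | Quantity: 1250 cells per well | Medium: Supplemented EBM, 2% fetal bovine serum | Detection: CellTiter-Glo luminescence measuring cellular ATP | Read-out: % viability vs DMSO wells | Plate: Collagen-coated 384-well format | Times: 72 h exposure, 37 °C, 5% CO2, 30 min RT equilibration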
# [9] = H69AR cells + 2 uM doxorubicin, measured here: viability with 2 uM doxorubicin, stronger effect = lower value
# [10] = H69AR cells, compound alone cytotoxicity
# Chain of Receptor tyrosine-protein kinase erbB-2 (Homo sapiens) (P04626 whole entry, looked up): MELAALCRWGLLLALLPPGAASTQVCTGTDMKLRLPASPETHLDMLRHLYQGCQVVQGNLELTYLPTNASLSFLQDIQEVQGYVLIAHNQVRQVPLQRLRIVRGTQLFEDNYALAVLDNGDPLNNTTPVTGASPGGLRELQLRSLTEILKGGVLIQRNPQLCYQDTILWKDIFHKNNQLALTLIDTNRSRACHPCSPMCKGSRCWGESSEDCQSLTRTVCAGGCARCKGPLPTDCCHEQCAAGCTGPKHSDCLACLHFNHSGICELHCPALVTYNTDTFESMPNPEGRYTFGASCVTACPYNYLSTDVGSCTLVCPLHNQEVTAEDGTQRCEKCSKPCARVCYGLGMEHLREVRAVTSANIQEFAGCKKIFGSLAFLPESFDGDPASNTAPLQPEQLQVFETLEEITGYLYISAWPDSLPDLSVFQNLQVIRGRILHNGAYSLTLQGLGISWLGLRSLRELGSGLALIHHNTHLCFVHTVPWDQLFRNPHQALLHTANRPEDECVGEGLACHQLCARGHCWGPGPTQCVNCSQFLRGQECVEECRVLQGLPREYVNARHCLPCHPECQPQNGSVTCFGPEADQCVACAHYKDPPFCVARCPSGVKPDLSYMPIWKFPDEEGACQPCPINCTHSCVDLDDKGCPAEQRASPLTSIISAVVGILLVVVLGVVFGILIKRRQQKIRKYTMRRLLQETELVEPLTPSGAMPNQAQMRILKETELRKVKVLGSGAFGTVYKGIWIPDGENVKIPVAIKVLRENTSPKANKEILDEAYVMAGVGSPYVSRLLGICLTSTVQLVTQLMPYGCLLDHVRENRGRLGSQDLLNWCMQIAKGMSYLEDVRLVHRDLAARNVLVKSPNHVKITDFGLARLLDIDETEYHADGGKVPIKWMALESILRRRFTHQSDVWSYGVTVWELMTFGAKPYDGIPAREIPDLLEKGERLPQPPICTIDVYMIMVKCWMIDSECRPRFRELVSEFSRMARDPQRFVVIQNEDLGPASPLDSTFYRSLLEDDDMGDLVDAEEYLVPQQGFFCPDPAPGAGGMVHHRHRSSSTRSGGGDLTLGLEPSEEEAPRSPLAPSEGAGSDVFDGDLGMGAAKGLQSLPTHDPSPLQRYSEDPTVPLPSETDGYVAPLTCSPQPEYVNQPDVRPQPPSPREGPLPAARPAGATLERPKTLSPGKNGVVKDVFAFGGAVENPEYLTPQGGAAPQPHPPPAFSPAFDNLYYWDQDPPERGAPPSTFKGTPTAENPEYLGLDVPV
Structure (SMILES),viability [1],Her2 level [2],viability [3],viability [4],differential viability (reversal) ([5]; H69AR cells + 2 uM doxorubicin),"viability [5, 9]","viability [5, 10]",inhibition [6],inhibition [7],viability [8]
COc1ccc(-c2cc3c(=O)n(CC(=O)NC4CCN(Cc5ccccc5)CC4)ncn3n2)cc1,75%,103% (inactive),75% (inactive),74.2% (inactive),-0.715% (inactive),75%,74.2%,-5.66% (inactive),-0.83% (inactive),–
C=CCSC1=C(C#N)C(c2ccccc2C)CC(=O)N1 (stereo not given),95.5%,99% (inactive),95.5% (inactive),–,-0.42% (inactive),10.6%,10.1%,-2.21% (inactive),-2.38% (inactive),89% (inactive)
CCOC(=O)c1c(C)oc2c1c(C=NCc1ccccn1)c(O)c1ccccc12,154%,22% (active),154% (inactive),16.5% (active),6.13% (inactive),10.3%,16.5%,-8.38% (inactive),3.67% (inactive),–
Cc1nn(-c2nc3ccccc3s2)c(C)c1Oc1ccccc1O,102%,79.5% (inactive),102% (inactive),–,-6.93% (inactive),67%,60%,-6.13% (inactive),-0.63% (inactive),20.3% (active)
CC(C)(C)n1nnnc1C(c1ccccc1)N1CCc2ccccc2C1 (stereo not given),107%,82% (inactive),107% (inactive),–,5.93% (inactive),43.4%,49.3%,-7.26% (inactive),-2.7% (inactive),42% (inactive)
CC(C)C[C@H]1C(=O)N2CCC[C@H]2[C@]2(O)O[C@](NC(=O)[C@@H]3C=C4c5cccc6[nH]c(Br)c(c56)CC4N(C)C3)(C(C)C)C(=O)N12 (stereo not given in full),138%,71% (inactive),138% (inactive),84.2% (inactive),11.8% (inactive),72.4%,84.2%,–,–,–
NC(=O)c1cc(-c2ccccc2)nc(N2CCOCC2)n1,102%,69.5% (inactive),102% (inactive),84.4% (inactive),12.1% (inactive),72.3%,84.4%,-2.97% (inactive),-6.35% (inactive),–
CCOC(=O)c1ccc(N=Cc2nc(-c3ccccc3)oc2OC(C)=O)cc1,106%,75.5% (inactive),106% (inactive),17.9% (active),-5.29% (inactive),23.2%,17.9%,-4.47% (inactive),-2.38% (inactive),–
CO[C@H]1C=CO[C@@]2(C)Oc3c(C)c(O)c4c(O)c(c(C=NN5CCN(C)CC5)c(O)c4c3C2=O)NC(=O)C(C)=CC=C[C@H](C)[C@H](O)[C@@H](C)[C@@H](O)[C@@H](C)[C@H](OC(C)=O)[C@@H]1C,90.5%,85.5% (inactive),90.5% (inactive),88.9% (inactive),1.53% (inactive),87.3%,88.9%,–,–,–
CCC(Sc1nc2n[nH]c(C)c2c(=N)n1-c1cc(Cl)ccc1C)C(=O)N1CCOCC1 (stereo not given),92.5%,96% (inactive),92.5% (inactive),–,29.3% (inactive),17%,46.3%,2.37% (inactive),-10% (inactive),71.2% (inactive)
CCOC(=O)/C=C(\C)Sc1cc(=O)oc2ccccc12,94.5%,47.5% (active),94.5% (inactive),6.09% (active),2.37% (inactive),3.73%,6.09%,-0.92% (inactive),1.45% (inactive),–
O=C(O)CCc1cc(I)c(Oc2ccc(O)c(I)c2)c(I)c1,104%,76.5% (inactive),104% (inactive),102% (inactive),3.29% (inactive),98.8%,102%,–,–,–
CC(C)Cn1c(=O)c(C(=O)NCc2ccccn2)c(O)c2ccccc21,110%,78.5% (inactive),110% (inactive),–,-15% (inactive),67.3%,52.3%,-7.43% (inactive),-3.17% (inactive),61.4% (inactive)
CC1CCc2nc(NC(=O)CN3CCN(Cc4ccc5c(c4)OCO5)CC3)sc2C1 (stereo not given),90.5%,77.5% (inactive),90.5% (inactive),87.8% (inactive),14.3% (inactive),73.5%,87.8%,-0.66% (inactive),2.1% (inactive),–
Cc1ccc(C(C)C)c(OCc2nnc(SCC(=O)Nc3ncc(C)s3)n2C)c1,89.5%,86% (inactive),89.5% (inactive),41.1% (active),1.44% (inactive),39.7%,41.1%,0% (inactive),-5.48% (inactive),–
CC(C)Cn1c(N)c(C(=O)NCc2cccs2)c2nc3ccccc3nc21,77%,101% (inactive),77% (inactive),12% (active),-5.04% (inactive),17.1%,12%,24.3% (inactive),12.1% (inactive),–
COc1ccc(CNc2oc(COc3ccccc3Cl)nc2C#N)cc1,84%,68.5% (inactive),84% (inactive),87.3% (inactive),-4.78% (inactive),92.1%,87.3%,0.26% (inactive),14.1% (inactive),–

Structure (SMILES),viability [1],Her2 level [2],viability [3],viability [4],differential viability (reversal) ([5]; H69AR cells + 2 uM doxorubicin),"viability [5, 9]","viability [5, 10]",inhibition [6],inhibition [7],viability [8]
N#C/C(=C(/O)COC(=O)CCC1CCCCC1)c1nc2ccccc2[nH]1,126%,31% (active),126% (inactive),38.1% (active),-9.79% (inactive),47.9%,38.1%,-4.8% (inactive),2.3% (inactive),–
Cc1ccc2c(c1)-c1c(cnn1CC(=O)Nc1ccccc1N1CCN(C)CC1)CO2,93.5%,84% (inactive),93.5% (inactive),85.2% (inactive),4.26% (inactive),80.9%,85.2%,-1.2% (inactive),-3.28% (inactive),–
CCn1cc(C(=O)OCC(=O)OC2CC(C)CCC2C(C)C)c(=O)c2ccc(C)nc21 (stereo not given),94.5%,67.5% (inactive),94.5% (inactive),–,-1.67% (inactive),46.3%,44.7%,78.4% (active),-1.45% (inactive),35.3% (inactive)
CCOc1ccc2nc(NC(=O)C(NS(=O)(=O)c3cccs3)C(C)C)sc2c1 (stereo not given),116%,68.5% (inactive),116% (inactive),86.7% (inactive),11.7% (inactive),75%,86.7%,0% (inactive),-1.9% (inactive),–
CCOC(=O)c1sc2nc(N3CCCC3)c3c(c2c1N)CC(C)(C)OC3,75.5%,80.5% (inactive),75.5% (inactive),–,-12.8% (inactive),65.9%,53.1%,-7.92% (inactive),-9.83% (inactive),58.8% (inactive)
CS(=O)(=O)c1ncc(Cl)c(C(=O)Nc2ccc(N3CCOCC3)cc2)n1,201%,8% (active),201% (inactive),0.715% (active),0.355% (inactive),0.36%,0.715%,-4.21% (inactive),3.65% (inactive),–
Cc1ccc2cc(CN(CCN3CCCC3)C(=O)Nc3ccc(F)cc3)c(=O)[nH]c2c1C,94.5%,81% (inactive),94.5% (inactive),–,-12.2% (inactive),25.6%,13.5%,0.52% (inactive),-0.79% (inactive),38.8% (inactive)
ON=C1/C(=N\O)CC2(C/C1=N/O)OCCO2,89%,113% (inactive),89% (inactive),86.9% (inactive),-0.75% (inactive),87.7%,86.9%,-8.27% (inactive),-2.1% (inactive),–
Cc1ccc(C)c(S(=O)(=O)C(C#N)c2nc3ccccc3nc2N2CC(C)OC(C)C2)c1 (stereo not given),91%,77% (inactive),91% (inactive),–,-10.3% (inactive),70.7%,60.4%,0.52% (inactive),16.7% (inactive),52.2% (inactive)
Oc1ccccc1-c1cc(C(F)(F)C(F)F)[nH]n1,97%,93% (inactive),97% (inactive),98.3% (inactive),11.3% (inactive),87.1%,98.3%,-2.69% (inactive),2.83% (inactive),–
Cc1ccc(S(=O)(=O)c2cc3c(=O)n4ccccc4nc3n(CC3CCCO3)c2=N)cc1C (stereo not given),83%,77.5% (inactive),83% (inactive),–,2.4% (inactive),53.5%,55.9%,-4.86% (inactive),2.95% (inactive),69.9% (inactive)
Cc1ccc2nc(NC(=O)C3CCN(S(=O)(=O)c4cccc5nsnc45)CC3)sc2c1,85.5%,63.5% (inactive),85.5% (inactive),–,-10.7% (inactive),76.5%,65.8%,-5.07% (inactive),10.3% (inactive),42.8% (inactive)
O=C(Nc1ccc(S(=O)(=O)N2CCCCCC2)cc1)c1ccco1,94.5%,89.5% (inactive),94.5% (inactive),97.1% (inactive),2.81% (inactive),94.3%,97.1%,-1.17% (inactive),6.07% (inactive),–
CN1CC=C2C(C#N)=C(N)C(C#N)(C#N)[C@H](c3cccc(Cl)c3)C2C1 (stereo not given in full),94%,73.5% (inactive),94% (inactive),–,32.6% (inactive),22.1%,54.7%,-4.27% (inactive),-1.9% (inactive),83% (inactive)
CCOC(=O)c1cc(-c2ccc3c(c2)OCO3)nc2onc(C)c12,110%,89.5% (inactive),110% (inactive),67.2% (inactive),-3.71% (inactive),70.9%,67.2%,-4.93% (inactive),2.9% (inactive),–
O=c1c2ccccc2nc(SCc2nnc(-c3ccccc3Br)o2)n1-c1ccccc1,77%,95.5% (inactive),77% (inactive),84.2% (inactive),-3.29% (inactive),87.5%,84.2%,-0.27% (inactive),3.77% (inactive),–
CCOC(=O)c1cnc(-n2nc(C)cc2C)nc1NC(C)c1ccccc1 (stereo not given),153%,65% (inactive),153% (inactive),10.1% (active),-1.17% (inactive),11.3%,10.1%,-3.16% (inactive),14.3% (inactive),–
